Series [1] concerns Influenza A virus. The series is described as follows: Antiviral activity against Influenza A virus A/WSN/33 infected in MDCK cells assessed as reduction in virus-induced cytopathic effect at 100 uM after 40 hrs by Celltiter-Glo assay relative to control. As to conditions: A/WSN/33, MDCK. In kind it is functional. An outline of the steps: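 This was a single-concentration screen at 100 μM in MDCK cells infected with A/WSN/33 at MOI 0.1. CPE protection was read by CellTiter-Glo after 40 h of incubation. The inhibition rate was expressed relative to 1% DMSO (final) negative control, with oseltamivir phosphate as the positive control. Experiments were run in triplicate.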
(In general: Damage to the host cells serves as the signal in cytopathic effect assays.)

Series [2] can be described thus: Cytotoxicity against dog MDCK cells assessed as cell viability at 100 uM measured after 40 hrs by Celltiter-Glo assay relative to control. Conditions: read-out: Activity. In kind it is cell-based, Canis lupus familiaris. The method in brief:
(§1)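 Uninfected MDCK cells were grown overnight in 96-well plates with 1% FBS. They were then exposed to increasing compound concentrations, or to a single 100 μM screen, for 40 h, and viability was read by CellTiter-Glo. CC50 is the concentration causing 50% death of uninfected cells.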
(In general: Cellular ATP, detected with luciferase, serves as a proxy for viable cell number.)

Series [3] in a line: Cytotoxicity against dog MDCK cells assessed as reduction in cell viability measured after 40 hrs by Celltiter-Glo assay. In kind it is cell-based, Canis lupus familiaris. An outline of the steps: as §1
The target of series [4] is Hemagglutinin (Influenza A virus) (UniProt B4URE7). The series is described as follows: Inhibition of influenza A virus A/WSN/33 HA-mediated chicken erythrocytes hemagglutination pretreated with compound followed by erythrocytes addition measured after 30 mins. An outline of the steps: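 Compound was serially diluted 2-fold in saline and mixed with an equal volume of A/WSN/33 (H1N1) virus in V-bottom plates. Freshly prepared chicken red blood cells (1% v/v in saline) were then added. After 30 min at room temperature, erythrocyte aggregation was scored visually. Anti-HA antibody served as the positive control.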
Sequence of Hemagglutinin (Influenza A virus) (B4URE7 as listed by the source): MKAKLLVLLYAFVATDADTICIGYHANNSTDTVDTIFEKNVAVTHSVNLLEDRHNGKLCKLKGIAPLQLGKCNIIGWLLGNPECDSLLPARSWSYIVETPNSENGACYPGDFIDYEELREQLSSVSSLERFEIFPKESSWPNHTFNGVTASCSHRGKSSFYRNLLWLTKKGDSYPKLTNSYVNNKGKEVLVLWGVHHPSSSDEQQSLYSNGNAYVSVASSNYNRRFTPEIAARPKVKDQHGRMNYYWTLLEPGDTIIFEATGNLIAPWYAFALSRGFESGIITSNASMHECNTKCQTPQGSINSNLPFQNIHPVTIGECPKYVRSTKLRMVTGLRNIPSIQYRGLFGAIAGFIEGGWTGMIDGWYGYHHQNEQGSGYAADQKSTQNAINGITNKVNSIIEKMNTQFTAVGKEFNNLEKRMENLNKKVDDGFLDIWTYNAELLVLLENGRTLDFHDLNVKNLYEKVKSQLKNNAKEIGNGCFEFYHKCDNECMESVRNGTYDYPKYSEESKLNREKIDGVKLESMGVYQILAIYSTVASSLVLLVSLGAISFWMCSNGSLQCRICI

The subject of series [5] is Influenza A virus. The series is described as follows: Antiviral activity against Influenza A virus A/WSN/33 assessed as inhibition of virus-induced cytopathic effect after 40 hrs by Celltiter-Glo assay. In kind it is functional, organism-based. Conditions: A/WSN/33, 40 h. An outline of the steps:
(§2)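 MDCK cells were seeded in 96-well plates, left overnight, then infected with influenza virus at MOI 0.1 and treated with the compound. After 40 h, viability was read by CellTiter-Glo luminescence. 1% DMSO (final) served as the negative control and oseltamivir phosphate as the positive control. IC50 is the concentration that inhibits virus-induced CPE by 50%, taken from dose-response curves in replicate independent experiments.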

Series [6] can be described thus: Selectivity index, ratio of CC50 for MDCK cells to IC50 for influenza A virus A/WSN/33. In kind it is toxicity. As to conditions: dog, read-out: Ratio CC50/IC50. An outline of the steps: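 SI was calculated as CC50 (uninfected MDCK, 40 h CellTiter-Glo) divided by IC50 (50% inhibition of A/WSN/33 replication in MDCK, MOI 0.1, 40 h CellTiter-Glo).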
Series [7] has as its system Influenza A virus. The series is described as follows: Antiviral activity against Influenza A virus A/Victoria/361/2011(H3N2) infected in MDCK cells assessed as inhibition of virus-induced cytopathic effect after 40 hrs by Celltiter-Glo assay. In kind it is functional, organism-based. The method in brief:
as §2

Series [8] concerns Influenza B virus. Nature of the series: Antiviral activity against Influenza B virus B/Yamagata/16/88(BY) infected in MDCK cells assessed as inhibition of virus-induced cytopathic effect after 40 hrs by Celltiter-Glo assay. In kind it is functional, organism-based. An outline of the steps:
as §2

In series [9] the test system is Influenza B virus. Nature of the series: Antiviral activity against Influenza B virus B/Sichuan/531/2018(BV) infected in MDCK cells assessed as inhibition of virus-induced cytopathic effect after 40 hrs by Celltiter-Glo assay. In kind it is functional, organism-based. The method in brief:
as §2

For series [10], the system named is Influenza B virus. Nature of the series: Antiviral activity against Influenza B virus B/Massachusetts/2/2012(BV) infected in MDCK cells assessed as inhibition of virus-induced cytopathic effect after 40 hrs by Celltiter-Glo assay. In kind it is functional, organism-based. An outline of the steps:
as §2

The subject of series [11] is Influenza B virus. Nature of the series: Potency index, ratio of OSV-p IC50 to compound IC50 for antiviral activity against Influenza B virus B/Yamagata/16/88(BY). In kind it is functional.
The subject of series [12] is MDCK. The series is described as follows: Cytotoxicity against dog MDCK cells assessed as reduction in cell viability at 100 uM measured after 40 hrs by Celltiter-Glo assay. In kind it is cell-based, Canis lupus familiaris. An outline of the steps:
as §1

The text below walks through data of ChEMBL document CHEMBL4359890, “Design, synthesis of oleanolic acid-saccharide conjugates using click chemistry methodology and study of their anti-influenza activity” (Eur J Med Chem, 2019).

The structures appear in SMILES notation. The source made the active and inactive calls. The calls are words filed in the database; no cut-off is given here.

The term inhibition denotes the change of the read-out against control, counted positive when it falls. As usually defined, the CC50 is the concentration at which the toxic effect on the cells reaches its halfway point. For orientation: IC50 means the concentration that inhibits the measured activity by half. On to `CC1(C)CC[C@]2(C(=O)NCc3cn([C@@H]4O[C@H](CO)[C@@H](O)[C@H](O)[C@H]4O)nn3)CC[C@]3(C)C(=CC[C@@H]4[C@@]5(C)CC[C@H](O)C(C)(C)[C@@H]5CC[C@]43C)[C@@H]2C1`, for which the inhibition at 100 µM in [1] was more than 75%. Besides, the viability at 40 h, 100 µM in series [2] was more than 75%. Further, the CC50 at 40 h in [3] was more than 100 µM. Also, the inhibition entry in [4] was “Active”. In addition, the IC50 in series [5] stood at 5.47 µM; in [7] it was 10.4 µM; in [8], 5.54 µM; in series [9], 26.1 µM; in series [10] it was 11.5 µM. In addition, in series [6], the selectivity ratio is more than 18.3. The “Ratio IC50” value in series [11] was determined as 4. The Activity entry in [12] was “Non-Toxic”.
